Laboratory results published in ChEMBL document CHEMBL1154611 (J Med Chem, 2009).
Converted amounts (≈) assume the structure as drawn.

Key:
[1] = target: T1, hERG (KCNH2) (Homo sapiens, UniProt Q12809); assay: Inhibition of human ERG expressed in HEK cells at 300 uM; format: cell-based, HEK293; conditions: HEK cells expressing human ERG
[2] = test system: Streptococcus pneumoniae; assay: Antibacterial activity against erythromycin-sensitive Streptococcus pneumoniae ATCC 6301; format: functional
How it was run: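 MIC, the minimal growth inhibitory concentration, was determined in routine screening against the highly erythromycin-sensitive strain Streptococcus pneumoniae ATCC6301.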

[3] = target: Motilin receptor (Oryctolagus cuniculus, UniProt A5A4K8); assay: Agonist activity at motilin receptor in rabbit smooth muscle assessed as maximal possible tissue contraction; format: functional
How it was run: (§1)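 Rabbit smooth muscle contractility assay. EC50 is the concentration giving 50% of the maximal possible contraction. Tachyphylaxis is the % contractile response to an EC90 drug concentration after three cycles of administration and washout.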

[4] = target: T1, hERG (KCNH2); assay: Inhibition of human ERG expressed in HEK cells at 30 uM; format: cell-based, HEK293; conditions: HEK cells expressing human ERG
[5] = target: Motilin receptor (Oryctolagus cuniculus) (UniProt A5A4K8); assay: Agonist activity at motilin receptor in rabbit smooth muscle assessed as tachyphylaxis at EC90 concentration after 4th dose; format: functional; how it was run: as §1
Chain of Motilin receptor (Oryctolagus cuniculus) (A5A4K8 as listed by the source): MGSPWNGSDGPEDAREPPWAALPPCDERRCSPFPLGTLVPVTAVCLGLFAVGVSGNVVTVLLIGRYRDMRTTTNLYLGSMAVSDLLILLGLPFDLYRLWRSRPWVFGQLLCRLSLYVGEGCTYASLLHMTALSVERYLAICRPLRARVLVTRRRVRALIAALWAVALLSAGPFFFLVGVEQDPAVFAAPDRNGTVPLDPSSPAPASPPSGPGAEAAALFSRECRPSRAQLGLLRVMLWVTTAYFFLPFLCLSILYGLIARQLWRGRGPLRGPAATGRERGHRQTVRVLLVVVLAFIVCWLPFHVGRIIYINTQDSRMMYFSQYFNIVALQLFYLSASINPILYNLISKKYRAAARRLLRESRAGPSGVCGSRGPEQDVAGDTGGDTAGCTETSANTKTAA

Chain of Motilin receptor (A5A4K8 whole entry): as the sequence (A5A4K8 as listed by the source) above
T1 sequence (Q12809 whole entry): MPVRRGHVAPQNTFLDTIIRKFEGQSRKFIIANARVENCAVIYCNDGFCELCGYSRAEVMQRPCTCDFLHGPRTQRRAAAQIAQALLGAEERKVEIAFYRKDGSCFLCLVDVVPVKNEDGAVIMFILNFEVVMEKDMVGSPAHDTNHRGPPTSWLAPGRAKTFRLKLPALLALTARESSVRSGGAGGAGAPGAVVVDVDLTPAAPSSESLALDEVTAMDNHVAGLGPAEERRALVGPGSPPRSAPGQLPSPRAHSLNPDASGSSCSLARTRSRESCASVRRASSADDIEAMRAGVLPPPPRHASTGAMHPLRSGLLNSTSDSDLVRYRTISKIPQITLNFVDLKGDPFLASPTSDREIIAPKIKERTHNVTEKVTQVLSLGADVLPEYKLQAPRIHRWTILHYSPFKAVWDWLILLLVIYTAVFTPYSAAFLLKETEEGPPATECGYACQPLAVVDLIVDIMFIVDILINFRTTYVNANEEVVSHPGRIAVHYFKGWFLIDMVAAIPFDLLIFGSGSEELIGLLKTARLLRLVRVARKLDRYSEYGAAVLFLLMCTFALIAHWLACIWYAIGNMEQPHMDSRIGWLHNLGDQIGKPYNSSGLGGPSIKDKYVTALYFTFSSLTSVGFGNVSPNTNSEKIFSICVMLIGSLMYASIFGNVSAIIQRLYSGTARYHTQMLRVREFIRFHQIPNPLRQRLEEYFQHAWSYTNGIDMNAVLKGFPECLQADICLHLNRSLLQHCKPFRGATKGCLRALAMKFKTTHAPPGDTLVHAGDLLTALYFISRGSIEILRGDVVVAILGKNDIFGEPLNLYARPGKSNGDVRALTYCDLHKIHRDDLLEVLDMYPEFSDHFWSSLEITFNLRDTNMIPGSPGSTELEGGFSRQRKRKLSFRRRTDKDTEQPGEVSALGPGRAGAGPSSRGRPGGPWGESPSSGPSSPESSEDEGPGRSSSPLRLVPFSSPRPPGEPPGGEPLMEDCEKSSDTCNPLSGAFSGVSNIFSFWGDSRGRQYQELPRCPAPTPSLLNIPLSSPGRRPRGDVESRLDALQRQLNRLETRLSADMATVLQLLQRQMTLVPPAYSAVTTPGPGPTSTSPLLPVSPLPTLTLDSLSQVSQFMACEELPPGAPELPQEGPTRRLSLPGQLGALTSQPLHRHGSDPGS

Row | MIC [2] | EC50 [3] | Activity [5] | Compound | inhibition at 300 µM [1] | inhibition at 30 µM [4]
1 | 128 µg/mL (≈ 146 µM) | 50 nM |  | CC[C@H]1OC(=O)[C@H](C)[C@@H](O[C@H]2C[C@@](C)(OC)[C@@H](O)[C@H](C)O2)[C@H](C)[C@@H](O[C@@H]2O[C@H](C)C[C@H](N(C)C(C)C)[C@H]2O)[C@](C)(O)C[C@@H](C)[C@H](OCC(=O)NCCOC)[C@H](C)[C@@H](O)[C@]1(C)O | 93% | 33%
2 |  | 25 nM | 63% | CC[C@H]1OC(=O)[C@H](C)[C@@H](O[C@H]2C[C@@](C)(OC)[C@@H](O)[C@H](C)O2)[C@H](C)[C@@H](O[C@@H]2O[C@H](C)C[C@H](N(C)C(C)C)[C@H]2O)[C@](C)(O)C[C@@H](C)[C@H](OCC(=O)Nc2ccncn2)[C@H](C)[C@@H](O)[C@]1(C)O | 60% | 16%
3 | 128 µg/mL (≈ 144 µM) | 150 nM |  | CC[C@H]1OC(=O)[C@H](C)[C@@H](O[C@H]2C[C@@](C)(OC)[C@@H](O)[C@H](C)O2)[C@H](C)[C@@H](O[C@@H]2O[C@H](C)C[C@H](N(C)C(C)C)[C@H]2O)[C@](C)(O)C[C@@H](C)[C@H](OCCCCCC(=O)NC)[C@H](C)[C@@H](O)[C@]1(C)O | 61% | 13%
4 |  | 1500 nM |  | CC[C@H]1OC(=O)[C@H](C)[C@@H](O[C@H]2C[C@@](C)(OC)[C@@H](O)[C@H](C)O2)[C@H](C)[C@@H](O[C@@H]2O[C@H](C)C[C@H](N(C)C(C)C)[C@H]2O)[C@](C)(O)C[C@@H](C)[C@H](OCc2ccc(C(=O)NC)cc2)[C@H](C)[C@@H](O)[C@]1(C)O |  | 
5 | > 128 µg/mL | 510 nM |  | CC[C@H]1OC(=O)[C@H](C)[C@@H](O[C@H]2C[C@@](C)(OC)[C@@H](O)[C@H](C)O2)[C@H](C)[C@@H](O[C@@H]2O[C@H](C)C[C@H](N(C)C3CCC3)[C@H]2O)[C@](C)(O)C[C@@H](C)[C@H](OCC(=O)NC)[C@H](C)[C@@H](O)[C@]1(C)O | 53% | 12%
6 |  | 2100 nM |  | CC[C@H]1OC(=O)[C@H](C)[C@@H](O[C@H]2C[C@@](C)(OC)[C@@H](O)[C@H](C)O2)[C@H](C)[C@@H](O[C@@H]2O[C@H](C)C[C@H](N(C)C(C)C)[C@H]2O)[C@](C)(O)C[C@@H](C)[C@H](OCc2cccc(C(=O)NC)c2)[C@H](C)[C@@H](O)[C@]1(C)O | 100% | 63%
7 | 128 µg/mL (≈ 148 µM) | 84 nM | 79% | CC[C@H]1OC(=O)[C@H](C)[C@@H](O[C@H]2C[C@@](C)(OC)[C@@H](O)[C@H](C)O2)[C@H](C)[C@@H](O[C@@H]2O[C@H](C)C[C@H](N(C)C(C)C)[C@H]2O)[C@](C)(O)C[C@@H](C)[C@H](OCCCC(=O)NC)[C@H](C)[C@@H](O)[C@]1(C)O | 56% | 13%
8 |  | 660 nM | 95% | CC[C@H]1OC(=O)[C@H](C)[C@@H](O[C@H]2C[C@@](C)(OC)[C@@H](O)[C@H](C)O2)[C@H](C)[C@@H](O[C@@H]2O[C@H](C)C[C@H](N(C)C(C)C)[C@H]2O)[C@](C)(O)C[C@@H](C)[C@H](OCC(=O)N(C)C)[C@H](C)[C@@H](O)[C@]1(C)O | 29% | 8%
9 |  | 92 nM |  | CC[C@H]1OC(=O)[C@H](C)[C@@H](O[C@H]2C[C@@](C)(OC)[C@@H](O)[C@H](C)O2)[C@H](C)[C@@H](O[C@@H]2O[C@H](C)C[C@H](N(C)C(C)C)[C@H]2O)[C@](C)(O)C[C@@H](C)[C@H](OCC(=O)NOC)[C@H](C)[C@@H](O)[C@]1(C)O | 82% | 33%
10 | > 128 µg/mL | 67 nM | 89% | CCNC(=O)CO[C@@H]1[C@H](C)[C@@H](O)[C@](C)(O)[C@@H](CC)OC(=O)[C@H](C)[C@@H](O[C@H]2C[C@@](C)(OC)[C@@H](O)[C@H](C)O2)[C@H](C)[C@@H](O[C@@H]2O[C@H](C)C[C@H](N(C)C(C)C)[C@H]2O)[C@](C)(O)C[C@H]1C | 75% | 24%
11 | 128 µg/mL (≈ 140 µM) | 79 nM |  | CC[C@H]1OC(=O)[C@H](C)[C@@H](O[C@H]2C[C@@](C)(OC)[C@@H](O)[C@H](C)O2)[C@H](C)[C@@H](O[C@@H]2O[C@H](C)C[C@H](N(C)C(C)C)[C@H]2O)[C@](C)(O)C[C@@H](C)[C@H](OCC(=O)NCc2ccccc2)[C@H](C)[C@@H](O)[C@]1(C)O | 100% | 67%
12 | 128 µg/mL (≈ 142 µM) | 69 nM |  | CC[C@H]1OC(=O)[C@H](C)[C@@H](O[C@H]2C[C@@](C)(OC)[C@@H](O)[C@H](C)O2)[C@H](C)[C@@H](O[C@@H]2O[C@H](C)C[C@H](N(C)C(C)C)[C@H]2O)[C@](C)(O)C[C@@H](C)[C@H](OCC(=O)Nc2cnccn2)[C@H](C)[C@@H](O)[C@]1(C)O | 88% | 40%
13 | 128 µg/mL (≈ 148 µM) | 140 nM |  | CC[C@H]1OC(=O)[C@H](C)[C@@H](O[C@H]2C[C@@](C)(OC)[C@@H](O)[C@H](C)O2)[C@H](C)[C@@H](O[C@@H]2O[C@H](C)C[C@H](N(C)C(C)C)[C@H]2O)[C@](C)(O)C[C@@H](C)[C@H](OCC(=O)NC(C)C)[C@H](C)[C@@H](O)[C@]1(C)O | 89% | 26%
14 | 128 µg/mL (≈ 142 µM) | 160 nM |  | CC[C@H]1OC(=O)[C@H](C)[C@@H](O[C@H]2C[C@@](C)(OC)[C@@H](O)[C@H](C)O2)[C@H](C)[C@@H](O[C@@H]2O[C@H](C)C[C@H](N(C)C(C)C)[C@H]2O)[C@](C)(O)C[C@@H](C)[C@H](OCC(=O)NCC(F)(F)F)[C@H](C)[C@@H](O)[C@]1(C)O | 82% | 30%
15 |  | 90 nM | 86% | CC[C@H]1OC(=O)[C@H](C)[C@@H](O[C@H]2C[C@@](C)(OC)[C@@H](O)[C@H](C)O2)[C@H](C)[C@@H](O[C@@H]2O[C@H](C)C[C@H](N(C)C(C)C)[C@H]2O)[C@](C)(O)C[C@@H](C)[C@H](OCC(=O)NC)[C@H](C)[C@@H](O)[C@H]1C | 67% | 21%
16 |  | 270 nM |  | CC[C@H]1OC(=O)[C@H](C)[C@@H](O[C@H]2C[C@@](C)(OC)[C@@H](O)[C@H](C)O2)[C@H](C)[C@@H](O[C@@H]2O[C@H](C)C[C@H](N(C)C(C)C)[C@H]2O)[C@](C)(O)C[C@@H](C)[C@H](OCCCCC(=O)NC)[C@H](C)[C@@H](O)[C@]1(C)O | 45% | 3%

Row | Compound | MIC [2] | EC50 [3] | Activity [5] | inhibition at 300 µM [1] | inhibition at 30 µM [4]
17 | CC[C@H]1OC(=O)[C@H](C)[C@@H](O[C@H]2C[C@@](C)(OC)[C@@H](O)[C@H](C)O2)[C@H](C)[C@@H](O[C@@H]2O[C@H](C)C[C@H](N(C)C)[C@H]2O)[C@](C)(O)C[C@@H](C)C(=O)[C@H](C)[C@@H](O)[C@]1(C)O [ERYTHROMYCIN] | 0.0025 µg/mL (≈ 0.00341 µM) | 1200 nM | 97% |  | 
18 | CC[C@H]1OC(=O)[C@H](C)[C@@H](O[C@H]2C[C@@](C)(OC)CC(C)O2)[C@H](C)[C@@H](O[C@@H]2O[C@H](C)C[C@H](N(C)CC)[C@H]2O)C2(C)CC(C)=C(O2)[C@H](C)[C@@H](O)[C@H]1C (single isomer, unassigned) | 64 µg/mL (≈ 91.7 µM) | 7 nM | 22% | 100% | 
